Reference: ChEMBL document CHEMBL4043222, “Pyrrolizines: Design, synthesis, anticancer evaluation and investigation of the potential mechanism of action” (Bioorg Med Chem, 2017)
Activity calls are given as the source filed them. The calls are words filed in the database; no cut-off is given here.

Legend:
[1] = target: Activin receptor type-1-like (Homo sapiens) (UniProt P37023); experiment: Inhibition of ALK1 (unknown origin) at 10 uM using [33P]-ATP after 20 to 40 mins by scintillation counting method
[2] = target: AMP-activated protein kinase (AMPK) alpha-1/beta-1/gamma-1 (Homo sapiens) (UniProt P54619+Q9Y478+Q13131); experiment: Inhibition of AMPK alpha1/beta1/gamma1 (unknown origin) at 10 uM using [33P]-ATP after 20 to 40 mins by scintillation counting method; assay type: protein-complex assay
[3] = target: Mitogen-activated protein kinase kinase kinase 5 (Homo sapiens) (UniProt Q99683); experiment: Inhibition of ASK1 (unknown origin) at 10 uM using [33P]-ATP after 20 to 40 mins by scintillation counting method
Chain of Mitogen-activated protein kinase kinase kinase 5 (Homo sapiens) (Q99683 whole entry): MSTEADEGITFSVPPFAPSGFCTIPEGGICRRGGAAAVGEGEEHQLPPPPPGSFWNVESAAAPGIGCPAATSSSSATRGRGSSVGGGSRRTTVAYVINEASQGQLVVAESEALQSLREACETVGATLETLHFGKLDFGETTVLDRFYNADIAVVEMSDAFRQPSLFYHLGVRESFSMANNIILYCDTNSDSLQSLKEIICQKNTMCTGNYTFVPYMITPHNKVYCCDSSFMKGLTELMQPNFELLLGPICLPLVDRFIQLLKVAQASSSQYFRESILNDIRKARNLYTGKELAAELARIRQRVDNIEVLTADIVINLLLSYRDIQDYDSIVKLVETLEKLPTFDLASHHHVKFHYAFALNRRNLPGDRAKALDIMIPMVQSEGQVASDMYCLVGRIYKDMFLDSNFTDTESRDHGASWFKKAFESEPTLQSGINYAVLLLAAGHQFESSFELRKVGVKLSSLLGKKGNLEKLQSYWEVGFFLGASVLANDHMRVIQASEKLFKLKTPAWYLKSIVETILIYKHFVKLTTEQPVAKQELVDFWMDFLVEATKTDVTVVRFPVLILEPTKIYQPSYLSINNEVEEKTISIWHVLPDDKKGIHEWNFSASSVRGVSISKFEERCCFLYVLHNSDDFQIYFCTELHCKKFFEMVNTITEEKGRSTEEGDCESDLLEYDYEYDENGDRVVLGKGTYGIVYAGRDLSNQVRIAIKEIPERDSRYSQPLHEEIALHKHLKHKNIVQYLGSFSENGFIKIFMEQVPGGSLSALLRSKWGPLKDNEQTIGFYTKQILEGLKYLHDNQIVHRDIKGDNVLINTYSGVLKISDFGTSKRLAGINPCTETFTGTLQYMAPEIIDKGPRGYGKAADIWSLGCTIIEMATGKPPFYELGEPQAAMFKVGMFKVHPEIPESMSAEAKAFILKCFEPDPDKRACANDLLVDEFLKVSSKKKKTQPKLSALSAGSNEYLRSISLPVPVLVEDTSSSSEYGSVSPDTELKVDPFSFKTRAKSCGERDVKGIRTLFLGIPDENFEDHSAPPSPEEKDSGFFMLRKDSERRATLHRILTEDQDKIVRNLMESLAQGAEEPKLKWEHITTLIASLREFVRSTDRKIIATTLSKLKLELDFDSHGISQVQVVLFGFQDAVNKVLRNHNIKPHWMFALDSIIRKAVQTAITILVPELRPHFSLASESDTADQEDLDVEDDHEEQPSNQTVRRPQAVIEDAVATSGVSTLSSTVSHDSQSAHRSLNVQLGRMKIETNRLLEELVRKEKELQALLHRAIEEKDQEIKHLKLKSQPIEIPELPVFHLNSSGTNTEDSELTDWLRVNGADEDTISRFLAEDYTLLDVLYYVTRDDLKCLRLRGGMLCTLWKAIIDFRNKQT

[4] = target: Tyrosine-protein kinase Blk (Homo sapiens) (UniProt P51451); experiment: Inhibition of BLK (unknown origin) at 10 uM using [33P]-ATP after 20 to 40 mins by scintillation counting method
Chain of Tyrosine-protein kinase Blk (Homo sapiens) (P51451 2-505 limits assumed): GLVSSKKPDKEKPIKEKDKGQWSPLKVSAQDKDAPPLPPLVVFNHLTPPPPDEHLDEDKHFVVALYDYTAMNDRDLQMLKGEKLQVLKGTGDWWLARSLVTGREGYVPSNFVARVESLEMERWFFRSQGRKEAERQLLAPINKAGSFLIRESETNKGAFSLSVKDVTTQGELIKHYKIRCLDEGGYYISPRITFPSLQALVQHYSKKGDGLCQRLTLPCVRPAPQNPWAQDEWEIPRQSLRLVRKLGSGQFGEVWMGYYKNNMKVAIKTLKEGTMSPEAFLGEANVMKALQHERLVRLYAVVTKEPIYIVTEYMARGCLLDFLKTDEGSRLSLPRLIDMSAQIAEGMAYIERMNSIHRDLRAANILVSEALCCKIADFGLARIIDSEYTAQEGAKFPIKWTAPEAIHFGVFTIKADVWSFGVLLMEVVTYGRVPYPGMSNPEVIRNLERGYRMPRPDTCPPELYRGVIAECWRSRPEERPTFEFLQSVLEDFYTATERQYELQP

[5] = target: Casein kinase I isoform alpha (Homo sapiens) (UniProt P48729); experiment: Inhibition of CK1alpha1 (unknown origin) at 10 uM using [33P]-ATP after 20 to 40 mins by scintillation counting method
Chain of Casein kinase I isoform alpha (Homo sapiens) (P48729 2-337 limits assumed): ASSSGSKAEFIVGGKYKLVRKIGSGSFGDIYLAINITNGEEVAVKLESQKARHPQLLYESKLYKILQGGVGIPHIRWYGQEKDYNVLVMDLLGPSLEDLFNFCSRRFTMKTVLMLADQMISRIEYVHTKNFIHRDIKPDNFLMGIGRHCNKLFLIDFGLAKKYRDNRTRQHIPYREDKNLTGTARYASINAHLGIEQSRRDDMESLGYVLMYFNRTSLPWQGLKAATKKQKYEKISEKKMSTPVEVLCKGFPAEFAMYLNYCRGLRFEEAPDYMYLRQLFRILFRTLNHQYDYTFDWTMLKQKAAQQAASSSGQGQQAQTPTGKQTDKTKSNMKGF

[6] = target: Dual specificity tyrosine-phosphorylation-regulated kinase 3 (Homo sapiens) (UniProt O43781); experiment: Inhibition of DYRK3 (unknown origin) at 10 uM using [33P]-ATP after 20 to 40 mins by scintillation counting method
[7] = target: Ephrin type-A receptor 1 (Homo sapiens) (UniProt P21709); experiment: Inhibition of EPHA1 (unknown origin) at 10 uM using [33P]-ATP after 20 to 40 mins by scintillation counting method
Chain of Ephrin type-A receptor 1 (Homo sapiens) (P21709 whole entry): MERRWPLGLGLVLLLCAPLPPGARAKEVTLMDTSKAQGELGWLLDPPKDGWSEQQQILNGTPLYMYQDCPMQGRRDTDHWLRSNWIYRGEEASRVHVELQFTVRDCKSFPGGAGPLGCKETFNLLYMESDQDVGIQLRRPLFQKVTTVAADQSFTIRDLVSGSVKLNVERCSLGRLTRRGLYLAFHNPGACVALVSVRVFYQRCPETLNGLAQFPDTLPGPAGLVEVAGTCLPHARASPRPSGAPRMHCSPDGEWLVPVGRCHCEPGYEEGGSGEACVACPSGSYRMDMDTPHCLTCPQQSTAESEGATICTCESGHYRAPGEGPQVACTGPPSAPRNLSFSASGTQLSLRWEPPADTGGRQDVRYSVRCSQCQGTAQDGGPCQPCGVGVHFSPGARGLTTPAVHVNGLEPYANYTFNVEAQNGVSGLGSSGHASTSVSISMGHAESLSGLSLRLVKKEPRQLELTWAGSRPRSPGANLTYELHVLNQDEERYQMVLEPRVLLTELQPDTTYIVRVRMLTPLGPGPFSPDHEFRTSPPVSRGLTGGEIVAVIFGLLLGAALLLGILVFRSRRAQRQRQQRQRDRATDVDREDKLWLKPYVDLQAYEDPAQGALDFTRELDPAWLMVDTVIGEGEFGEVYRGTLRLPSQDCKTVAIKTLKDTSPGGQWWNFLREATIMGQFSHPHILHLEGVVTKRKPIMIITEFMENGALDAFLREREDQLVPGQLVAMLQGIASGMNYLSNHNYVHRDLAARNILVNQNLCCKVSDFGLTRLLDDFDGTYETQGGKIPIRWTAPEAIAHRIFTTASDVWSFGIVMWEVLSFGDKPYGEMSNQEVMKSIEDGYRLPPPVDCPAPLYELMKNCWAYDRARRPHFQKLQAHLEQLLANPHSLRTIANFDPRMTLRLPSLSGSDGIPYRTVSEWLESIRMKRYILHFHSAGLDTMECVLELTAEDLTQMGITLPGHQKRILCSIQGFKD

[8] = target: Vascular endothelial growth factor receptor 1 (Homo sapiens) (UniProt P17948); experiment: Inhibition of FLT1 (unknown origin) at 10 uM using [33P]-ATP after 20 to 40 mins by scintillation counting method
[9] = target: Rhodopsin kinase GRK1 (Homo sapiens) (UniProt Q15835); experiment: Inhibition of GRK1 (unknown origin) at 10 uM using [33P]-ATP after 20 to 40 mins by scintillation counting method
Chain of Rhodopsin kinase GRK1 (Homo sapiens) (Q15835 whole entry): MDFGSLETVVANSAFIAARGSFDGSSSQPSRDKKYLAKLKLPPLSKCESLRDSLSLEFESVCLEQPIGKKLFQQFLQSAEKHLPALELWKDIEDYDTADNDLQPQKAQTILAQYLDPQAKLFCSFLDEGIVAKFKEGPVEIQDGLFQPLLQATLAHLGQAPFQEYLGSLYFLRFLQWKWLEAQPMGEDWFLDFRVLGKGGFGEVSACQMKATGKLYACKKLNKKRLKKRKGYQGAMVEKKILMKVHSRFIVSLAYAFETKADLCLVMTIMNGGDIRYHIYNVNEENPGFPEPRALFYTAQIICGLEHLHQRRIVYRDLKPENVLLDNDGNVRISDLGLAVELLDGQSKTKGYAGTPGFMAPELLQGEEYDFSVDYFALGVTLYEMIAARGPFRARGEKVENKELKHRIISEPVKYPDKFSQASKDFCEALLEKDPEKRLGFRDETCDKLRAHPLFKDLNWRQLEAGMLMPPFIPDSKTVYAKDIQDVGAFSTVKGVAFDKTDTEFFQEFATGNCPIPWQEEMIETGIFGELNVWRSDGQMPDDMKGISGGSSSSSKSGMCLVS

[10] = target: Glycogen synthase kinase-3 alpha (Homo sapiens) (UniProt P49840); experiment: Inhibition of GSK3alpha (unknown origin) at 10 uM using [33P]-ATP after 20 to 40 mins by scintillation counting method
Chain of Glycogen synthase kinase-3 alpha (Homo sapiens) (P49840 2-483 limits assumed): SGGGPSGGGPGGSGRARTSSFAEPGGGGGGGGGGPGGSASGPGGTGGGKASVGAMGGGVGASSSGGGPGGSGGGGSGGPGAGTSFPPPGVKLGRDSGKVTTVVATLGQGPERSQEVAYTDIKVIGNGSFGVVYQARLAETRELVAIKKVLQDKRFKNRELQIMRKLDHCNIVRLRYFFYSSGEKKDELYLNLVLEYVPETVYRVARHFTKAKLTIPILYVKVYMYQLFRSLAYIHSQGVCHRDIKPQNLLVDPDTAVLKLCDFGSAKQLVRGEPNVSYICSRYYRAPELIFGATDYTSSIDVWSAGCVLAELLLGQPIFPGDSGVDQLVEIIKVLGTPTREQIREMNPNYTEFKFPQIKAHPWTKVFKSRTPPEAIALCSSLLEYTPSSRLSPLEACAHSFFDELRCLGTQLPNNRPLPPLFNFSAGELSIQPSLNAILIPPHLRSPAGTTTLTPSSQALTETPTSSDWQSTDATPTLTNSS

[11] = target: Ribosomal protein S6 kinase alpha-5 (Homo sapiens) (UniProt O75582); experiment: Inhibition of MSK1 (unknown origin) at 10 uM using [33P]-ATP after 20 to 40 mins by scintillation counting method
Chain of Ribosomal protein S6 kinase alpha-5 (Homo sapiens) (O75582 whole entry, looked up): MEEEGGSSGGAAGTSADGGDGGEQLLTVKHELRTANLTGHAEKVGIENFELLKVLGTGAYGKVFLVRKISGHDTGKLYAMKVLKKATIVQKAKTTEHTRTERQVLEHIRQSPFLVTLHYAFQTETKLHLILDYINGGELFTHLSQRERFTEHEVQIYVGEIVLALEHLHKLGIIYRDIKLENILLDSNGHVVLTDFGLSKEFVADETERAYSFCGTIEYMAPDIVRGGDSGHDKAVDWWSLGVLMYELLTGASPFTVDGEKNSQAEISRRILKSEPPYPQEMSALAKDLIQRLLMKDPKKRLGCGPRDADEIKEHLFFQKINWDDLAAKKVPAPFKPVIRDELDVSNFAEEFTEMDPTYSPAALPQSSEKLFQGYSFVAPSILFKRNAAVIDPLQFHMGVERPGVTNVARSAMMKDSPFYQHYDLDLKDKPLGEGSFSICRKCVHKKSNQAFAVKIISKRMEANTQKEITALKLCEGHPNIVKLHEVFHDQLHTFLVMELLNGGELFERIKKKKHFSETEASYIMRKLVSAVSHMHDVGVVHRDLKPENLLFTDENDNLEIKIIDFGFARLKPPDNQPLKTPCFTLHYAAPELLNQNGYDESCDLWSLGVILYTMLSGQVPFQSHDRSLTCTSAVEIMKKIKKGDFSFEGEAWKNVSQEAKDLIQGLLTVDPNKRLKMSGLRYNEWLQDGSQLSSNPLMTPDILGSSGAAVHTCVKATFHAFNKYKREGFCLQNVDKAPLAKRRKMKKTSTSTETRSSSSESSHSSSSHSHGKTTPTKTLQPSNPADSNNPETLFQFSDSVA

[12] = target: 3-phosphoinositide-dependent protein kinase 1 (Homo sapiens) (UniProt O15530); experiment: Inhibition of PDK1 (unknown origin) at 10 uM using [33P]-ATP after 20 to 40 mins by scintillation counting method
[13] = target: cGMP-dependent protein kinase 1 (Homo sapiens) (UniProt Q13976); experiment: Inhibition of PRKG1 (unknown origin) at 10 uM using [33P]-ATP after 20 to 40 mins by scintillation counting method
[14] = target: Serine/threonine-protein kinase Sgk1 (Homo sapiens) (UniProt O00141); experiment: Inhibition of SGK1 (unknown origin) at 10 uM using [33P]-ATP after 20 to 40 mins by scintillation counting method
[15] = system: MCF7; experiment: Growth inhibition of human MCF7 cells by MTT assay; assay type: functional, cell-based
Method in brief: (§1)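 MTT viability. Cells seeded for 24 h, then exposed to compound for 48 h in DMEM/F-12 or DMEM with 5% FBS. Vehicle controls received matching DMSO. MTT added at 0.5 mg/mL for 3 h at 37 °C. Formazan dissolved in DMSO and absorbance read at 570 nm.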

[16] = system: A549; experiment: Growth inhibition of human A549 cells by MTT assay; assay type: functional, cell-based; method in brief: as §1
[17] = system: Hep 3B2; experiment: Growth inhibition of human Hep3B cells by MTT assay; assay type: functional, cell-based; method in brief: as §1
[18] = target: T1, Prostaglandin G/H synthase 1 (Ovis aries, UniProt P05979); experiment: Inhibition of ovine COX1 assessed as reduction in PGH2 formation by measuring PGF2alpha by colorimetric assay
T1 sequence (P05979 whole entry): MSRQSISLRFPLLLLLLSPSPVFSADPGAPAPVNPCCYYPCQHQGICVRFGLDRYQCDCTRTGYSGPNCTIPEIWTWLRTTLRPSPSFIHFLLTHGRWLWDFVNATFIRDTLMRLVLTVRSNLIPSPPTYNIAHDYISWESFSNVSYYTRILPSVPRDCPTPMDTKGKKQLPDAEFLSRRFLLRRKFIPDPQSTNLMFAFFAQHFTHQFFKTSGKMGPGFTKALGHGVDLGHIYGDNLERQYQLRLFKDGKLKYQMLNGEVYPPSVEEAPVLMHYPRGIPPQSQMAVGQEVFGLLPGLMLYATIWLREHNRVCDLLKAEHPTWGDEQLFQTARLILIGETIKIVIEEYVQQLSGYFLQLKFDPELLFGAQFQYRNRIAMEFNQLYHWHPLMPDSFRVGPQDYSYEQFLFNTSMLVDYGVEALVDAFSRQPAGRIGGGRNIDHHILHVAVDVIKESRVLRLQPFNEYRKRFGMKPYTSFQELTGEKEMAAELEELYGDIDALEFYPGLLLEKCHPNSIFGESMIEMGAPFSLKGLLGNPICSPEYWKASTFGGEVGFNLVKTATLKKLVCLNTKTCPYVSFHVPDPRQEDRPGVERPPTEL
Method in brief: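 Colorimetric COX inhibitor screening kit run per the manufacturer, using ovine COX-1. IC50 calculated from three determinations.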

[19] = target: Epidermal growth factor receptor (Homo sapiens) (UniProt P00533); experiment: Inhibition of EGFR (unknown origin) at 10 uM using [33P]-ATP after 20 to 40 mins by scintillation counting method
[20] = target: Serine/threonine-protein kinase Nek1 (Homo sapiens) (UniProt Q96PY6); experiment: Inhibition of NEK1 (unknown origin) at 10 uM using [33P]-ATP after 20 to 40 mins by scintillation counting method
[21] = system: A549; experiment: Induction of apoptosis in human A549 cells assessed as caspe-3/7 activation at 5 to 20 uM incubated for 24 hrs by Caspase-Glo 3/7 luminescence assay; assay type: functional, cell-based
Method in brief: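 A549 cells plated at 1 x 10^4 per well and allowed 24 h to settle. Medium removed, then compounds added for 24 h at 5, 10 and 20 μM. Vehicle controls received equivalent DMSO. Caspase-3/7 activity read by Caspase-Glo 3/7 luminescence (RLU). Mean ± S.D. (n = 5), experiment done 3 times. Compared with vehicle by one-way ANOVA with Dunnett's test.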

[22] = system: MCF7; experiment: Induction of cell cycle arrest in human MCF7 cells assessed as increase in accumulation at S phase at 5 and 10 uM by propidium iodide staining based flow cytometry relative to untreated control; assay type: functional
Method in brief: (§2)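 MCF-7 seeded at 1×10^5 cells/well and attached overnight, then given 0, 1, 5 or 10 µM for 24 h. Cells pooled, fixed overnight in 70% ice-cold ethanol, treated with RNase A and stained with PI. Flow cytometry on 20000 events with doublets gated out. Mean ± S.D. (n = 3). Compared with DMSO vehicle by one-way ANOVA with Dunnett's test.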

[23] = system: MCF7; experiment: Induction of cell cycle arrest in human MCF7 cells assessed as increase in accumulation at G2/M phase at 10 uM by propidium iodide staining based flow cytometry relative to untreated control; assay type: functional; method in brief: as §2
[24] = system: MCF7; experiment: Induction of apoptosis in human MCF7 cells assessed as viable cells level at 1 uM incubated for 24 hrs by Annexin V PI/FITC staining based flow cytometry (reference value: 72.3%); assay type: functional
[25] = system: MCF7; experiment: Induction of apoptosis in human MCF7 cells assessed as early apoptotic cells level at 1 uM incubated for 24 hrs by Annexin V PI/FITC staining based flow cytometry (reference value: 17.4%); assay type: functional
[26] = system: MCF7; experiment: Induction of apoptosis in human MCF7 cells assessed as late apoptotic cells level at 1 uM incubated for 24 hrs by Annexin V PI/FITC staining based flow cytometry (reference value: 9%); assay type: functional
[27] = system: MCF7; experiment: Induction of apoptosis in human MCF7 cells assessed as late necrosis cells level at 1 uM incubated for 24 hrs by Annexin V PI/FITC staining based flow cytometry (reference value: […]); assay type: functional
[28] = system: MCF7; experiment: Induction of apoptosis in human MCF7 cells assessed as viable cells level at 5 uM incubated for 24 hrs by Annexin V PI/FITC staining based flow cytometry (reference value: 72.3%); assay type: functional
[29] = system: MCF7; experiment: Induction of apoptosis in human MCF7 cells assessed as early apoptotic cells level at 5 uM incubated for 24 hrs by Annexin V PI/FITC staining based flow cytometry (reference value: 17.4%); assay type: functional
[30] = system: MCF7; experiment: Induction of apoptosis in human MCF7 cells assessed as late apoptotic cells level at 5 uM incubated for 24 hrs by Annexin V PI/FITC staining based flow cytometry (reference value: 9%); assay type: functional
[31] = system: MCF7; experiment: Induction of apoptosis in human MCF7 cells assessed as late necrosis cells level at 5 uM incubated for 24 hrs by Annexin V PI/FITC staining based flow cytometry (reference value: […]); assay type: functional
[32] = system: MCF7; experiment: Induction of apoptosis in human MCF7 cells assessed as viable cells level at 10 uM incubated for 24 hrs by Annexin V PI/FITC staining based flow cytometry (reference value: 72.3%); assay type: functional
[33] = system: MCF7; experiment: Induction of apoptosis in human MCF7 cells assessed as early apoptotic cells level at 10 uM incubated for 24 hrs by Annexin V PI/FITC staining based flow cytometry (reference value: 17.4%); assay type: functional
[34] = system: MCF7; experiment: Induction of apoptosis in human MCF7 cells assessed as late apoptotic cells level at 10 uM incubated for 24 hrs by Annexin V PI/FITC staining based flow cytometry (reference value: 9%); assay type: functional
[35] = system: MCF7; experiment: Induction of apoptosis in human MCF7 cells assessed as late necrosis cells level at 10 uM incubated for 24 hrs by Annexin V PI/FITC staining based flow cytometry (reference value: […]); assay type: functional

Cc1ccc(NC(=O)c2ccc(CN3CCN(C)CC3)cc2)cc1Nc1nccc(-c2cccnc2)n1
inhibition [1]: -14% | inhibition [2]: -18% | inhibition [3]: -5% | inhibition [4]: 3% | inhibition [5]: 0% | inhibition [6]: 10% | inhibition [7]: -22% | inhibition [8]: 10% | inhibition [9]: -2% | inhibition [10]: 1% | inhibition [11]: -49% | inhibition [12]: -34% | inhibition [13]: -4% | inhibition [14]: -3%

Cc1ccc(NC(=O)c2c(N=Cc3ccc4ccccc4c3)c(C#N)c3n2CCC3)cc1
IC50 [15]: 7.76 µM | IC50 [16]: 3.24 µM | IC50 [17]: 8.69 µM | IC50 [18]: 12 µM | inhibition [2]: -11% | inhibition [3]: -19% | inhibition [4]: -16% | inhibition [19]: -47% | inhibition [7]: -37% | inhibition [8]: -10% | inhibition [9]: 7% | inhibition [10]: -5% | inhibition [11]: -43% | inhibition [20]: 8% | inhibition [12]: -27% | inhibition [13]: -4% | inhibition [14]: -16% | Activity [21]: Active | Activity [22]: Active | Activity [23]: Active | Activity [24]: 72.2% | Activity [25]: 16.3% | Activity [26]: 10.7% | Activity [27]: 0.8% | Activity [28]: 66.9% | Activity [29]: 23.5% | Activity [30]: 8.5% | Activity [31]: 1.1% | Activity [32]: 62.1% | Activity [33]: 24.2% | Activity [34]: 12.9% | Activity [35]: 0.8%

N#Cc1c(N=Cc2cccnc2)c(C(=O)Nc2ccc(Cl)cc2)n2c1CCC2
IC50 [15]: 22.5 µM | IC50 [16]: 23 µM | IC50 [17]: 31.2 µM | IC50 [18]: 5.78 µM

Cc1ccc(NC(=O)c2c(N=Cc3cccs3)c(C#N)c3n2CCC3)cc1
IC50 [15]: 5.35 µM | IC50 [16]: 11.4 µM | IC50 [17]: 13.8 µM | IC50 [18]: 10.4 µM

N#Cc1c(N=Cc2ccco2)c(C(=O)Nc2ccccc2)n2c1CCC2
IC50 [15]: 8.35 µM | IC50 [16]: 9.75 µM | IC50 [17]: 12.8 µM | IC50 [18]: 6.54 µM

N#Cc1c(N=Cc2ccc3ccccc3c2)c(C(=O)Nc2ccc(Cl)cc2)n2c1CCC2
IC50 [15]: 9.82 µM | IC50 [16]: 11.2 µM | IC50 [17]: 12.5 µM | IC50 [18]: 10.6 µM

Cc1ccc(NC(=O)c2c(N=Cc3ccco3)c(C#N)c3n2CCC3)cc1
IC50 [15]: 16.1 µM | IC50 [16]: 29.4 µM | IC50 [17]: 24.4 µM | IC50 [18]: 9.23 µM

N#Cc1c(N=Cc2ccco2)c(C(=O)Nc2ccc(Cl)cc2)n2c1CCC2
IC50 [15]: 15.7 µM | IC50 [16]: 28.4 µM | IC50 [17]: 27.5 µM | IC50 [18]: 8.41 µM
